Measurements as given in ChEMBL document CHEMBL2040768, “Synthesis, antimicrobial and cytotoxic activities of sulfone linked bis heterocycles” (Eur J Med Chem, 2012).
Values after ≈ are worked out from the molar mass of the structure shown. Active and inactive are the calls of the source. The rule behind the calls is not given here.

Key:
Staphylococcus aureus [1] = experiment: Antibacterial activity against Staphylococcus aureus at 50 ug/ml after 24 hrs by agar well diffusion method; type: functional; conditions: read-out: DIZ
Summary of the method: (§1)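 Agar well diffusion. Nutrient plates swabbed with 24 h broth culture of the bacterium; 6 mm wells bored and loaded with DMSO solutions of compound (wells at 50 and 100 per well). Chloramphenicol positive control, DMSO negative control. Plates held 37 °C, 24 h; inhibition zone diameter (mm) measured, mean of duplicates.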

Staphylococcus aureus [2] = experiment: Antibacterial activity against Staphylococcus aureus at 100 ug/ml after 24 hrs by agar well diffusion method; type: functional; conditions: read-out: DIZ; summary of the method: as §1
Bacillus subtilis [3] = experiment: Antibacterial activity against Bacillus subtilis at 50 ug/ml after 24 hrs by agar well diffusion method; type: functional; conditions: read-out: DIZ; summary of the method: as §1
Bacillus subtilis [4] = experiment: Antibacterial activity against Bacillus subtilis at 100 ug/ml after 24 hrs by agar well diffusion method; type: functional; conditions: read-out: DIZ; summary of the method: as §1
Pseudomonas aeruginosa [5] = experiment: Antibacterial activity against Pseudomonas aeruginosa at 50 ug/ml after 24 hrs by agar well diffusion method; type: functional; conditions: read-out: DIZ; summary of the method: as §1
Pseudomonas aeruginosa [6] = experiment: Antibacterial activity against Pseudomonas aeruginosa at 100 ug/ml after 24 hrs by agar well diffusion method; type: functional; conditions: read-out: DIZ; summary of the method: as §1
Klebsiella pneumoniae [7] = experiment: Antibacterial activity against Klebsiella pneumoniae at 50 ug/ml after 24 hrs by agar well diffusion method; type: functional; conditions: read-out: DIZ; summary of the method: as §1
Klebsiella pneumoniae [8] = experiment: Antibacterial activity against Klebsiella pneumoniae at 100 ug/ml after 24 hrs by agar well diffusion method; type: functional; conditions: read-out: DIZ; summary of the method: as §1
Aspergillus niger [9] = experiment: Antifungal activity against Aspergillus niger at 50 ug/ml after 48 hrs by agar well diffusion method; type: functional; conditions: read-out: DIZ
Summary of the method: (§2)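 Fungal agar well diffusion. Plates swabbed with fungal culture, 6 mm wells filled with DMSO solutions of compound (50 and 100 per well). Ketoconazole positive and DMSO negative controls. Plates incubated 28 °C for 48 h; zone of inhibition diameter (mm) read, average of duplicates.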

Aspergillus niger [10] = experiment: Antifungal activity against Aspergillus niger at 100 ug/ml after 48 hrs by agar well diffusion method; type: functional; conditions: read-out: DIZ; summary of the method: as §2
Penicillium chrysogenum [11] = experiment: Antifungal activity against Penicillium chrysogenum at 50 ug/ml after 48 hrs by agar well diffusion method; type: functional; conditions: read-out: DIZ; summary of the method: as §2
Penicillium chrysogenum [12] = experiment: Antifungal activity against Penicillium chrysogenum at 100 ug/ml after 48 hrs by agar well diffusion method; type: functional; conditions: read-out: DIZ; summary of the method: as §2
Staphylococcus aureus [13] = experiment: Antibacterial activity against Staphylococcus aureus after 24 hrs by broth dilution method; type: functional
Summary of the method: (§3)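 Broth dilution MIC. Test samples in DMSO added at increasing concentrations to tubes of nutrient broth cultures, incubated 37 °C for 24 h. Visible turbidity scored against NB control; solvent and no-sample controls included. MIC = lowest concentration preventing visible growth.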

Bacillus subtilis [14] = experiment: Antibacterial activity against Bacillus subtilis after 24 hrs by broth dilution method; type: functional; summary of the method: as §3
Pseudomonas aeruginosa [15] = experiment: Antibacterial activity against Pseudomonas aeruginosa after 24 hrs by broth dilution method; type: functional; summary of the method: as §3
Klebsiella pneumoniae [16] = experiment: Antibacterial activity against Klebsiella pneumoniae after 24 hrs by broth dilution method; type: functional; summary of the method: as §3
Aspergillus niger [17] = experiment: Antifungal activity against Aspergillus niger after 48 hrs by broth dilution method; type: functional
Summary of the method: (§4)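 Fungal MIC by broth dilution. Compounds dissolved in DMSO, added at rising concentrations to fungal culture tubes, incubated 28 °C for 48 h. Tubes read for visible turbidity alongside a solvent control; lowest concentration with no visible growth taken as MIC.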

Penicillium chrysogenum [18] = experiment: Antifungal activity against Penicillium chrysogenum after 48 hrs by broth dilution method; type: functional; summary of the method: as §4
Staphylococcus aureus [19] = experiment: Bactericidal activity against Staphylococcus aureus after 24 hrs by broth dilution method; type: functional
Bacillus subtilis [20] = experiment: Bactericidal activity against Bacillus subtilis after 24 hrs by broth dilution method; type: functional
Pseudomonas aeruginosa [21] = experiment: Bactericidal activity against Pseudomonas aeruginosa after 24 hrs by broth dilution method; type: functional
Klebsiella pneumoniae [22] = experiment: Bactericidal activity against Klebsiella pneumoniae after 24 hrs by broth dilution method; type: functional
Aspergillus niger [23] = experiment: Fungicidal activity against Aspergillus niger after 48 hrs by broth dilution method; type: functional
Penicillium chrysogenum [24] = experiment: Fungicidal activity against Penicillium chrysogenum after 48 hrs by broth dilution method; type: functional
Bacillus subtilis [25] = experiment: Ratio of MBC to MIC for Bacillus subtilis after 24 hrs; type: functional
Penicillium chrysogenum [26] = experiment: Ratio of MFC to MIC for Penicillium chrysogenum after 48 hrs; type: functional
A549 [27] = experiment: Cytotoxicity against human A549 cells up to 0.2 mM after 72 hrs by MTT assay
A549 [28] = experiment: Cytotoxicity against human A549 cells after 72 hrs by MTT assay; type: functional, cell-based
Summary of the method: (§5)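 A549 lung carcinoma cells, 5 × 10⁴ per well, in DMEM with 10% FBS and antibiotics at 37 °C, 5% CO₂. After 3–4 h attachment, compound added at various concentrations for 72 h. MTT then added for 3 h, formazan dissolved in DMSO, absorbance read at 550 nm. Triplicate wells, three independent experiments; IC50 derived by curve fitting.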

A549 [29] = experiment: Cytotoxicity against human A549 cells assessed as decrease in viability at 100 to 200 uM after 72 hrs by MTT assay; type: functional, cell-based; summary of the method: as §5
A549 [30] = experiment: Cytotoxicity against human A549 cells assessed as viability at 12.5 uM after 72 hrs by MTT assay; type: functional; conditions: A549, 72 h, read-out: Activity; summary of the method: as §5

| SMILES | zone of inhibition at 50 µg/mL (Staphylococcus aureus [1]) [mm] | zone of inhibition at 100 µg/mL (Staphylococcus aureus [2]) [mm] | zone of inhibition at 50 µg/mL (Bacillus subtilis [3]) [mm] | zone of inhibition at 100 µg/mL (Bacillus subtilis [4]) [mm] | zone of inhibition at 50 µg/mL (Pseudomonas aeruginosa [5]) [mm] | zone of inhibition at 100 µg/mL (Pseudomonas aeruginosa [6]) [mm] | zone of inhibition at 50 µg/mL (Klebsiella pneumoniae [7]) [mm] | zone of inhibition at 100 µg/mL (Klebsiella pneumoniae [8]) [mm] | zone of inhibition at 50 µg/mL (Aspergillus niger [9]) [mm] | zone of inhibition at 100 µg/mL (Aspergillus niger [10]) [mm] | zone of inhibition at 50 µg/mL (Penicillium chrysogenum [11]) [mm] | zone of inhibition at 100 µg/mL (Penicillium chrysogenum [12]) [mm] | MIC (Staphylococcus aureus [13]) [µg/mL] | MIC (Bacillus subtilis [14]) [µg/mL] | MIC (Pseudomonas aeruginosa [15]) [µg/mL] | MIC (Klebsiella pneumoniae [16]) [µg/mL] | MIC (Aspergillus niger [17]) [µg/mL] | MIC (Penicillium chrysogenum [18]) [µg/mL] | MBC (Staphylococcus aureus [19]) [µg/mL] | MBC (Bacillus subtilis [20]) [µg/mL] | further results |
| --- | --- | --- | --- | --- | --- | --- | --- | --- | --- | --- | --- | --- | --- | --- | --- | --- | --- | --- | --- | --- | --- |
| Nn1c(CS(=O)(=O)/C=C/S(=O)(=O)c2ccc(Cl)cc2)nnc1CS(=O)(=O)Nc1ccc(Cl)cc1 | 32 | 35 | 36 | 38 | 31 | 33 | 39 | 40 | 32 | 34 | 35 | 38 | 12.5 (≈ 22.1 µM) | 12.5 (≈ 22.1 µM) | 12.5 (≈ 22.1 µM) | 25 (≈ 44.1 µM) | 12.5 (≈ 22.1 µM) | 25 (≈ 44.1 µM) | 50 (≈ 88.3 µM) | 25 (≈ 44.1 µM) | MBC (Pseudomonas aeruginosa [21]): 50 µg/mL (≈ 88.3 µM); MBC (Klebsiella pneumoniae [22]): 100 µg/mL (≈ 177 µM); MFC (Aspergillus niger [23]): 100 µg/mL (≈ 177 µM); MFC (Penicillium chrysogenum [24]): 50 µg/mL (≈ 88.3 µM); Ratio (Bacillus subtilis [25]): 2; Ratio (Penicillium chrysogenum [26]): 2; Activity (A549 [27]): inactive |
| Nn1c(CS(=O)(=O)Nc2ccc(Cl)cc2)nnc1CS(=O)(=O)c1c[nH]cc1S(=O)(=O)c1ccc(Cl)cc1 | 30 | 33 | 29 | 33 | 25 | 28 | 34 | 36 | 32 | 34 | 33 | 36 | 50 (≈ 82.6 µM) | 25 (≈ 41.3 µM) | 50 (≈ 82.6 µM) | 100 (≈ 165 µM) | 25 (≈ 41.3 µM) | 50 (≈ 82.6 µM) | 200 (≈ 330 µM) | 100 (≈ 165 µM) | MBC (Pseudomonas aeruginosa [21]): > 200 µg/mL; MBC (Klebsiella pneumoniae [22]): > 200 µg/mL; MFC (Aspergillus niger [23]): 100 µg/mL (≈ 165 µM); MFC (Penicillium chrysogenum [24]): > 200 µg/mL; Activity (A549 [27]): inactive |
| Nn1c(CS(=O)(=O)Nc2ccc(Cl)cc2)nnc1CS(=O)(=O)c1c[nH]nc1S(=O)(=O)c1ccc(Cl)cc1 | 31 | 34 | 33 | 35 | 30 | 32 | 37 | 39 | 30 | 34 | 33 | 37 | 50 (≈ 82.4 µM) | 12.5 (≈ 20.6 µM) | 25 (≈ 41.2 µM) | 50 (≈ 82.4 µM) | 12.5 (≈ 20.6 µM) | 25 (≈ 41.2 µM) | 200 (≈ 330 µM) | 50 (≈ 82.4 µM) | MBC (Pseudomonas aeruginosa [21]): 100 µg/mL (≈ 165 µM); MBC (Klebsiella pneumoniae [22]): 200 µg/mL (≈ 330 µM); MFC (Aspergillus niger [23]): 50 µg/mL (≈ 82.4 µM); MFC (Penicillium chrysogenum [24]): 100 µg/mL (≈ 165 µM); Activity (A549 [27]): inactive |
| O=S(=O)(/C=C/S(=O)(=O)c1ccc(Cl)cc1)Cc1nnc(CS(=O)(=O)Nc2ccc(Cl)cc2)o1 | 14 | 17 | 15 | 17 | 16 | 19 | 15 | 17 | 19 | 22 | 21 | 25 |  |  |  |  |  |  |  |  | Activity (A549 [28]): Dose-dependent effect; IC50 (A549 [28]; A549, 72 h): 31.7 µM; Activity (A549 [29]): Active; viability at 12.5 µM (A549 [30]): > 75% |
